This passage reports MIC, MCC and IC50 results from ChEMBL document CHEMBL1122581, “Antiviral activity of C-5 substituted tubercidin analogues” (1984).

Assay type in all cases: functional
The subject of one test is Human alphaherpesvirus 1. The test is described as follows: Concentration required to reduce HSV-1 (KOS) induced cytopathogenicity by 50% in primary rabbit kidney cell cultures. (In general: Damage to the host cells serves as the signal in cytopathic effect assays.)
The next test deals with HeLa. Briefly: Concentration required to cause a microscopically detectable alteration in cell morphology in HeLa cell cultures. Particulars: Homo sapiens, read-out: Min cytotoxic concentration. The procedure, abridged:
(§1)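 Uninfected cell monolayers were run in parallel with the antiviral assays and exposed to compound for the same period as the infected cultures. The end point was the lowest concentration giving a microscopically detectable disruption of normal cell morphology.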

In the next test the test system is Human alphaherpesvirus 2. Briefly: Concentration required to reduce HSV-2 (G) induced cytopathogenicity by 50% in primary rabbit kidney cell cultures.
Another test concerns L1210. Briefly: Dose required to inhibit proliferation of L-1210 Cells by 50%. Particulars: Mus musculus, read-out: ID50 (the source's name). The procedure, abridged:
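Inhibition of proliferation of murine leukemia L-1210 cells in exponential growth phase. ID50 is the dose inhibiting cell proliferation by 50%, given plus or minus standard deviation.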

For another test, the species on record is Oryctolagus cuniculus. The test is described as follows: Concentration required to cause a microscopically detectable alteration in cell morphology in primary rabbit kidney cell cultures. Particulars: read-out: Min cytotoxic concentration. The procedure, abridged:
as §1

The subject of test [1] is Coxsackievirus B4. Briefly: Concentration required to reduce coxsackie virus B4 induced cytopathogenicity by 50% in vero cell cultures. Particulars: Enterovirus B.
For test [2], the system named is Coxsackievirus B4. The test is described as follows: Concentration required to reduce coxsackie virus 4 induced cytopathogenicity by 50% in HeLa cell cultures. Particulars: Enterovirus B.
For another test, the system named is Human respirovirus 3. Briefly: Concentration required to reduce parainfluenza virus type 3 induced cytopathogenicity by 50% in vero cell cultures.
The next test deals with Poliovirus 1. Briefly: Concentration required to reduce polio virus type 1 induced cytopathogenicity by 50% in HeLa cell cultures. Particulars: Enterovirus C.
Another test deals with Vero. The test is described as follows: Concentration required to cause a microscopically detectable alteration in cell morphology in vero cell cultures. Particulars: Chlorocebus sabaeus, read-out: Min cytotoxic concentration. An outline of the steps: as §1
Another test deals with Sindbis virus. Briefly: Concentration required to reduce sindbis virus induced cytopathogenicity by 50% in vero cell cultures.
Test [3] concerns Vesicular stomatitis virus. Briefly: Concentration required to reduce vesicular stomatitis virus induced cytopathogenicity by 50% in primary rabbit kidney cell cultures.
The test system of test [4] is Mammalian orthoreovirus 1. Briefly: Concentration required to reduce reovirus type 1 induced cytopathogenicity by 50% in vero cell cultures.
In test [5] the test system is Vesicular stomatitis virus. The test is described as follows: Concentration required to reduce vesicular stomatitis virus induced cytopathogenicity by 50% in HeLa cell cultures.

SMILES strings stand for the structures. In brackets after ≈: the same amount, converted by molar mass.

On to `Nc1ncnc2c1ccn2[C@@H]1O[C@H](CO)[C@@H](O)[C@H]1O` [TUBERCIDIN], for which the MIC in the test on Human alphaherpesvirus 1 was 0.07 µg/mL (≈ 0.263 µM); with Human alphaherpesvirus 2 it was 0.2 µg/mL (≈ 0.751 µM); in the test with Coxsackievirus B4 [1], 0.2 µg/mL (≈ 0.751 µM); with Coxsackievirus B4 [2], 0.2 µg/mL (≈ 0.751 µM); with Human respirovirus 3 it was 0.07 µg/mL (≈ 0.263 µM); against Poliovirus 1, 0.007 µg/mL (≈ 0.0263 µM). Further, the MIC in the test on Sindbis virus is 0.2 µg/mL (≈ 0.751 µM); in [3], 0.007 µg/mL (≈ 0.0263 µM); in [4] it was 0.07 µg/mL (≈ 0.263 µM); in [5], 0.007 µg/mL (≈ 0.0263 µM). The MCC in the test on HeLa, in the test filed under Oryctolagus cuniculus and in the test with Vero was 0.4 µg/mL in each case. The IC50 with L1210 came out at 0.04 µg/mL (≈ 0.15 µM).
Turning to `NC(=O)c1ncn([C@@H]2O[C@H](CO)[C@@H](O)[C@H]2O)n1` [RIBAVIRIN], the MIC against Human alphaherpesvirus 1 was greater than 400 µg/mL; in the test on Human alphaherpesvirus 2, greater than 400 µg/mL; in the test on Coxsackievirus B4 [1], greater than 400 µg/mL; against Coxsackievirus B4 [2], 20 µg/mL (≈ 81.9 µM); against Human respirovirus 3 it was 20 µg/mL (≈ 81.9 µM); in the test on Poliovirus 1 it was 7 µg/mL (≈ 28.7 µM). In addition, the MIC against Sindbis virus was determined as 150 µg/mL (≈ 614 µM); in test [3], 70 µg/mL (≈ 287 µM); in [4], 20 µg/mL (≈ 81.9 µM); in test [5], 4 µg/mL (≈ 16.4 µM). For the same compound, the MCC in the test with HeLa, in the test filed under Oryctolagus cuniculus and with Vero was greater than 400 µg/mL in each case. Moreover, the IC50 in the test on L1210 was 3.18 µg/mL (≈ 13 µM).
For `N#Cc1cn([C@@H]2O[C@H](CO)[C@@H](O)[C@H]2O)c2ncnc(N)c12` [TOYOCAMYCIN], the MIC is greater than 0.04 µg/mL against Human alphaherpesvirus 1; 0.07 µg/mL (≈ 0.24 µM) in the test with Human alphaherpesvirus 2; greater than 0.01 µg/mL with Coxsackievirus B4 [1]; greater than 0.01 µg/mL against Coxsackievirus B4 [2]; greater than 0.01 µg/mL against Human respirovirus 3; greater than 0.01 µg/mL against Poliovirus 1. Also, the MIC was greater than 0.01 µg/mL against Sindbis virus, greater than 1 µg/mL in test [3], greater than 0.01 µg/mL in test [4] and 0.07 µg/mL (≈ 0.24 µM) in test [5]. The MCC is greater than 0.4 µg/mL in the test on HeLa, greater than 0.04 µg/mL in the test listed under Oryctolagus cuniculus and 0.04 µg/mL in the test with Vero. In the test on L1210, the IC50 stood at 0.006 µg/mL (≈ 0.0206 µM).
In the case of `CC(O)c1cn(C2O[C@H](CO)[C@@H](O)[C@H]2O)c2ncnc(N)c12` (some centres undefined), the MIC is 2 µg/mL (≈ 6.45 µM) against Human alphaherpesvirus 1; 7 µg/mL (≈ 22.6 µM) in the test with Human alphaherpesvirus 2; 2 µg/mL (≈ 6.45 µM) with Coxsackievirus B4 [1]; 0.7 µg/mL (≈ 2.26 µM) in the test with Coxsackievirus B4 [2]; 0.7 µg/mL (≈ 2.26 µM) against Human respirovirus 3; 0.2 µg/mL (≈ 0.645 µM) with Poliovirus 1. The MIC in the test on Sindbis virus was found to be 7 µg/mL (≈ 22.6 µM); in test [3], 0.4 µg/mL (≈ 1.29 µM); in test [4], 0.4 µg/mL (≈ 1.29 µM); in test [5], 0.2 µg/mL (≈ 0.645 µM). For the same compound, the MCC in the test with HeLa is 40 µg/mL; in the test listed under Oryctolagus cuniculus it was 10 µg/mL; with Vero, 40 µg/mL. Moreover, the IC50 in the test on L1210 amounted to 0.111 µg/mL (≈ 0.358 µM).
Regarding `Nc1ncnc2c1c(Br)cn2[C@@H]1O[C@H](CO)[C@@H](O)[C@H]1O`, the MIC in the test on Human alphaherpesvirus 1 was greater than 1 µg/mL; in the test with Human alphaherpesvirus 2, greater than 1 µg/mL; against Coxsackievirus B4 [1], greater than 0.4 µg/mL; in the test on Coxsackievirus B4 [2], greater than 0.4 µg/mL; with Human respirovirus 3, greater than 0.4 µg/mL; with Poliovirus 1, greater than 0.4 µg/mL. Further, the MIC against Sindbis virus was greater than 0.4 µg/mL; in test [3], greater than 1 µg/mL; in [4], greater than 0.4 µg/mL; in test [5], greater than 0.4 µg/mL. Moreover, the results for the MCC with HeLa, in the test listed under Oryctolagus cuniculus and with Vero were 1 µg/mL, 1 µg/mL and 0.4 µg/mL, respectively. For the same compound, the IC50 in the test on L1210 amounted to 0.587 µg/mL (≈ 1.7 µM).
For the compound `COC(C)c1cn(C2O[C@H](CO)[C@@H](O)[C@H]2O)c2ncnc(N)c12` (some centres undefined), the MIC is 20 µg/mL (≈ 61.7 µM) in the test on Human alphaherpesvirus 1; greater than 40 µg/mL against Human alphaherpesvirus 2; 2 µg/mL (≈ 6.17 µM) in the test with Coxsackievirus B4 [1]; 0.7 µg/mL (≈ 2.16 µM) in the test with Coxsackievirus B4 [2]; 2 µg/mL (≈ 6.17 µM) in the test with Human respirovirus 3; 0.7 µg/mL (≈ 2.16 µM) in the test on Poliovirus 1. In addition, the MIC against Sindbis virus was greater than 40 µg/mL; in test [3], greater than 40 µg/mL; in test [4] it was greater than 1 µg/mL; in test [5], greater than 10 µg/mL. The MCC in the test with HeLa was 10 µg/mL; in the test listed under Oryctolagus cuniculus, 100 µg/mL; in the test on Vero, 100 µg/mL. For the same compound, the IC50 with L1210 is 0.404 µg/mL (≈ 1.25 µM).
